Screens as filed in PubChem.
bCat KO growth – beta-catenin-lacking colon tumor cell growth suppression. HCT116 beta-catenin knockout viability, CellTiter-Glo, 60 h; active compounds read low. viability, % at 10 µM. AID 818. 140,000 compounds, 1.5% hits;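 active = viability at or under a set limit, the compound median less 4 SD, cut at about 6% in these data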;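 also: 0% = Hyamine 1622 control at 20 µM and 100% = untreated cell control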
H69AR inhibit – growth inhibitors of human H69AR lung tumor cells; H69AR lung tumor viability, ATP luminescence, 72 h; active compounds read low; viability, % at 10 µM; 85,000 compounds, 6% hits; AID 598;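 active = viability at or below 40%; inactive = viability above 40%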;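 also: multidrug resistant small cell line overexpressing MRP-1 efflux transporter; 100% = mean luminescence of untreated control wells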
Fibroblast inh – blocks proliferation of human lung fibroblasts; LL 47 human lung fibroblast viability, ATP luminescence; active compounds read low; AID 719; 85,000 compounds, 1.1% hits; viability, % at 10 µM;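 active = viability at or below 50% in the single dose screen; inactive = viability above 50%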;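 also: compound exposure lasted 72 h before the ATP readout; 100% = median luminescence of untreated cell-only wells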
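Assay system: human lung fibroblast line LL 47, low passage. Input: 1,150 fibroblasts seeded per well. Times: overnight cell rest, 72 h compound treatment at 37 °C. Evaluation: % viability of median cell-only signal. Technique: luminescent ATP detection, CellTiter-Glo. Control set: cell-only wells, no compound.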
PTEN del growth – suppresses growth of cells with PTEN deletion. HCT116 PTEN-null viability, CellTiter-Glo, 60 h; active compounds read low. viability, % at 10 µM. 140,000 compounds, 1.2% hits. AID 827;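 active = viability at or below a set limit, 4 SD under the median of all tested compounds, cut at about 3.7% in these data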;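 also: PTEN knockout HCT116 line with beta catenin targeted HCT116 as companion control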
HUVEC prolif 384 – inhibitors of human endothelial cell proliferation. HUVEC proliferation, CellTiter-Glo luminescence, 72 h; active compounds read low. viability, % at 10 µM (by protocol). 86,000 compounds, 1.1% hits;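 active = viability at or below 30%; inactive = viability above 30%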;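 also: 100% = median luminescence of DMSO-only cell control wells on each plate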
* = called active by the depositor; nt = no result shown. The sample as a whole holds a higher share of hits than the screen did.

SMILES	bCat KO growth	H69AR inhibit	Fibroblast inh	PTEN del growth	HUVEC prolif 384
Cn1cnnc1SCC(=O)Nc1ccc2nc(SCc3ccccc3)sc2c1	94	46	96	99	90
O=c1cc(CN2CCN(c3ccc(F)cc3)CC2)c2cc3c(cc2o1)CCCC3	90	32*	68	87	54
O=c1[nH][nH]c(-c2ccccc2O)c1C(C[N+](=O)[O-])c1ccc(Cl)cc1Cl (centres undefined)	36	nt	nt	58	nt
O=C(NCC(c1cccs1)N1CCOCC1)c1ccc(Cl)s1 (centres undefined)	16	18*	64	21	82
Cc1cc(C)nc(SCC(=O)c2ccc3c(c2)OCCO3)n1	99	nt	nt	99	nt
COc1cccc(CNC(=O)c2nnn(CC(=O)Nc3ccc(C)c(C)c3)c2N)c1	88	51	59	77	74
CC(C)C(=O)N1C2CCC1CC(O)(c1ccc(F)cc1)C2 (centres undefined)	93	92	93	88	104
COC(=O)c1ccc(-c2nc3ccc(C)cc3o2)cc1	11	26*	97	10	66
CCC(C)(C)NC(=O)C(c1ccc(C)cc1)N(CC1CCCO1)C(=O)CNC(=O)c1cccs1 (centres undefined)	78	nt	nt	84	nt
COC(=O)C1=C(C)N=c2s/c(=C3\C(=O)Nc4ccccc43)c(=O)n2C1c1ccccc1 (centres undefined)	98	0.9*	82	94	3.3*
COc1cccc(NC(=O)Cc2nc(-c3ccccc3)sc2-c2ccc(C)cc2)c1	72	nt	nt	63	nt
COc1ccc(C(=O)Nc2nc3ccccc3[nH]2)cc1OC	92	67	107	98	101
CSc1nnc(-c2sc3cc(C(F)(F)F)cnc3c2-c2ccccc2)n1C	21	25*	60	27	65
COC(=O)C1=C(C)N(c2cc(Cl)cc(Cl)c2)C(=O)C1	66	3.6*	70	65	81
CC1(C)Cc2c(C#N)c(SCC(=O)c3ccccc3)nc(N3CCOCC3)c2CO1	77	48	48*	74	66
O=C(Nc1c(F)c(F)c(F)c(F)c1F)C1CCCCC1	99	100	87	93	85
C=CCNc1nnc(SC2CC(=O)N(c3ccc(OCCC)cc3)C2=O)s1 (centres undefined)	86	1.9*	90	94	98
CCOC(=O)c1cc(C#N)c(SCc2cccc3ccccc23)nc1C	69	96	90	72	96
O=C(c1ccccc1Cl)N1CCc2ccccc2C1	95	80	94	87	87
O=C(CSc1nc2ccccc2c(=O)n1CCCC(=O)N1CCCC1)NCc1ccco1	100	76	90	99	94
CCOC(=O)N1CCC(NC(=O)C2CCC(CNS(=O)(=O)c3ccc(OC)cc3)CC2)CC1 (centres undefined)	92	6.0*	nt	95	73
NNC(=O)CSc1cccc2cccnc12	92	nt	nt	102	nt
C=CCSc1nnc(Cc2cc(=O)[nH]c(=O)[nH]2)n1-c1cc(C)ccc1C	98	90	94	90	91
CCOC(=O)Cn1c(=O)c2c(nc(N3CCCCC3)n2Cc2ccccc2)n(C)c1=O	79	24*	96	79	102
C=C(C)CN1CCN(c2c(CCC#N)c(C)c(C#N)c3nc4ccccc4n23)CC1	2.9*	38*	69	3.1*	74
SMILES	bCat KO growth	H69AR inhibit	Fibroblast inh	PTEN del growth	HUVEC prolif 384
COc1ccc(S(=O)(=O)N(C)CC(=O)NCCC2=CCCCC2)cc1	76	111	93	84	102
COc1ccc2cc(C(c3nnnn3C3CCCC3)N3CCCCCC3)c3nnnn3c2c1 (centres undefined)	9	40	95	2.3*	43
COc1ccc(CCNC(=O)CN(c2ccccc2OC)S(C)(=O)=O)cc1OC	105	94	101	105	97
Cc1ccc(-c2ccccc2NC(=O)CCl)o1	23	0.1*	99	44	84
O=C(CSc1nnc2c3ccccc3c3ccccc3c2n1)Nc1ccccc1F	2.2*	nt	nt	1.9*	nt
CCCCN(CCCC)S(=O)(=O)c1ccc(NC(=O)c2cccs2)cc1	8	26*	88	7	78
CC(=O)C1=C(C)NC(SCC(=O)c2ccc(-c3ccccc3)cc2)=C(C#N)C1c1cccnc1 (centres undefined)	21	6.2*	77	18	59
CCCOc1ccc2oc(=O)c3c(c2c1)CCCN3C(=O)CN1CCc2ccccc2C1	42	40*	94	47	44
CC(=O)Nc1cccc(NC(=O)Cc2nc(-c3ccccc3)sc2-c2ccc(C)cc2)c1	10	nt	nt	1.4*	nt
CC1CN(C(=O)Cn2cnc3c2c(=O)n(C)c(=O)n3C)CC(C)O1 (centres undefined)	93	100	102	96	96
O=C(Nc1ccc2c(c1)OC1(CCCC1)O2)C1CC1	81	97	95	90	107
CCn1c(SCc2c(Cl)cccc2Cl)nnc1-c1nn(-c2ccccc2)ccc1=O	98	nt	nt	86	nt
C/C(=N/NC(=O)c1cc2ccccc2cc1O)C1C(=O)c2ccccc2C1=O	58	36*	75	76	63
Cc1cccc(NC(=O)c2ccccc2O)c1C	82	53	90	89	99
COc1ccc(-c2ccc(=O)n(CC(=O)Nc3ccc(C(=O)NC4CC4)cc3)n2)cc1OC	107	94	96	89	102
CCCCN(CCCC)c1nc2ccccc2nc1NS(=O)(=O)c1ccc(NC(C)=O)cc1	76	12*	92	76	78
O=C(OCC(=O)N1CCN(c2ccccc2)CC1)C1=COCCO1	95	34*	93	101	91
Cn1c(-c2ccc(F)cc2)cnc1NCc1cccc(F)c1	80	36*	75	80	80
COC(=O)c1c(C)[nH]c(C(=O)OCC(=O)NCC(C)C)c1C	85	92	103	89	104
COCCCN1C(=O)c2[nH]nc(-c3ccccc3O)c2C1c1cccc(Cl)c1 (centres undefined)	20	2.9*	65	25	80
O=C(Cn1nnc(-c2ccccc2)n1)NCc1ccco1	90	107	99	87	102
CC(C)c1ccc(/C=C2\CC/C(=C\C=N\N(C)C)C2=O)cc1	83	89	95	86	56
COc1ccc2c(c1)CCc1c(C(=O)N3CCOCC3)noc1-2	80	87	103	81	100
O=C(NNC(=O)c1ccc([N+](=O)[O-])o1)c1ccccc1	14	50	43*	7	107
CCC(c1nnnn1C1CCCCC1)N(Cc1ccco1)Cc1cc2ccc(OC)cc2[nH]c1=O (centres undefined)	3.0*	15*	93	18	53
NC(=O)C1CCN(C(=O)Cn2cccc2C(=O)c2ccccc2)CC1	111	106	96	108	94
CC(=O)N1CCN(CC(=O)Nc2ccccc2Sc2ccc(Cl)cc2)CC1	74	nt	nt	80	nt
CC1CCCN(C(=O)c2cccc(S(=O)(=O)Nc3cc(C(F)(F)F)ccc3Cl)c2)C1 (centres undefined)	96	nt	nt	99	nt
CC1CC(C)CN(CC(=O)N2CCCc3c2c(=O)oc2ccc(OCc4ccccc4)cc32)C1 (centres undefined)	3.5*	90	95	13	80
